According to ChEMBL document CHEMBL5137074 (J Med Chem, 2022):

Tests used:
Wee1-like protein kinase = Wee1-like protein kinase (Homo sapiens, UniProt P30291); test: Inhibition of WEE1 (unknown origin)
[1] = rat, in vivo, po, 5 mg/kg, 24 h
[2] = rat, in vivo, iv, 1 mg/kg, 24 h
[3] = Plasma protein binding in rat at 1 uM
[4] = molecular target: T1, Membrane-associated tyrosine- and threonine-specific cdc2-inhibitory kinase (Homo sapiens, UniProt Q99640)
T1 sequence (Q99640 whole entry): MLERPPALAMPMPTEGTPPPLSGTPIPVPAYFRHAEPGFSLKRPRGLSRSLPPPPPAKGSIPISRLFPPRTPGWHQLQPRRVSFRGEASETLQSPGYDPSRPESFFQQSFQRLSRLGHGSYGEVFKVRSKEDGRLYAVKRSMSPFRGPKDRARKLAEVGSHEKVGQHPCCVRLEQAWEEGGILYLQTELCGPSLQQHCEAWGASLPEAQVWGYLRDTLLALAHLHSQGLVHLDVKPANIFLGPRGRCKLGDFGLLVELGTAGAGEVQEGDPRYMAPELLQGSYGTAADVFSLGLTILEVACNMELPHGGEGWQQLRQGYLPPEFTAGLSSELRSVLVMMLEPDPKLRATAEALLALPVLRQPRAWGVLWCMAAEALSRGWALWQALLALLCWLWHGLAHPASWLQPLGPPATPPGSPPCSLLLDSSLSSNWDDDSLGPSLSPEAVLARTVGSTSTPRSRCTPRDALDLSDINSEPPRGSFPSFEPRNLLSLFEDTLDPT

Cytochrome P450 2D6 = Cytochrome P450 2D6 (Homo sapiens, UniProt P10635); test: Inhibition of CYP2D6 (unknown origin)
[5] = Apparent permeability across apical to basolateral side in human Caco-2 cells
Cytochrome P450 3A4 = Cytochrome P450 3A4 (Homo sapiens, UniProt P08684); test: Inhibition of CYP3A4 (unknown origin)
Cytochrome P450 2C9 = Cytochrome P450 2C9 (Homo sapiens, UniProt P11712); test: Inhibition of CYP2C9 (unknown origin)
[6] = Metabolic stability in human hepatocytes assessed as intrinsic clearance measured per 10^6 cells
Ephrin type-B receptor 3 = molecular target: T2, Ephrin type-B receptor 3 (Homo sapiens, UniProt P54753); test: Inhibition of full length Nano-luc fused EPHB3 in human HEK-293T cells incubated for 2 hrs by cell based NanoBRET target engagement assay
T2 sequence (P54753 whole entry): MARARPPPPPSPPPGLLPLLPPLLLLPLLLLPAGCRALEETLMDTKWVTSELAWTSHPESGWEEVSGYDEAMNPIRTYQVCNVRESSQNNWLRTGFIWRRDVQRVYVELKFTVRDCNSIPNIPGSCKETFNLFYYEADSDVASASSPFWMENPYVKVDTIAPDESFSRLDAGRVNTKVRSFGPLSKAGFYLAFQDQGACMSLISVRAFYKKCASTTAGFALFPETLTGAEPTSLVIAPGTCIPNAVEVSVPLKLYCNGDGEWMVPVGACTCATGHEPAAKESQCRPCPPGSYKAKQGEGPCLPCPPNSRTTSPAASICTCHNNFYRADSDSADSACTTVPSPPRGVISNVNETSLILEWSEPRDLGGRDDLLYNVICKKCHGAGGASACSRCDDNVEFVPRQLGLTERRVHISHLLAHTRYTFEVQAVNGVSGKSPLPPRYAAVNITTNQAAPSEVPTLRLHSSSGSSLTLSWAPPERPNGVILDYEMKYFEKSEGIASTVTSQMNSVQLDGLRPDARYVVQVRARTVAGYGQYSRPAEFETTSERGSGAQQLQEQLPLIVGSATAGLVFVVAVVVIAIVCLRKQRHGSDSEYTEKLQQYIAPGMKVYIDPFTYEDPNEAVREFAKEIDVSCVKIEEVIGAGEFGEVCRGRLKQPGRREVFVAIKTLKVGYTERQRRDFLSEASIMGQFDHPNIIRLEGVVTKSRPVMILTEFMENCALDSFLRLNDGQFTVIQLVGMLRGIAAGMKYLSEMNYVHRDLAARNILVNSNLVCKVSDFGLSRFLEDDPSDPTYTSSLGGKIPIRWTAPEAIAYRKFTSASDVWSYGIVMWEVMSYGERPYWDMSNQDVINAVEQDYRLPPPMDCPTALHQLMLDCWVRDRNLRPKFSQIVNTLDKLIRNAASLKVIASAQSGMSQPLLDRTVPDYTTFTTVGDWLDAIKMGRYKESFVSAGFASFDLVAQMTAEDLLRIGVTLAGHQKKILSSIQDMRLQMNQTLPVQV
Procedure, shortened: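 HEK293T cells transiently transfected with the NanoLuc–kinase fusion vector plus carrier DNA and left overnight at 37 °C/5% CO2. Cells were resuspended in phenol red-free Opti-MEM at 17000 cells/well with the tracer. They were then exposed to compound for 2 h at 37 °C, and substrate/inhibitor mix was added. Acceptor (610 nm) and donor (450 nm) emissions were read.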

Chain of Wee1-like protein kinase (P30291 whole entry): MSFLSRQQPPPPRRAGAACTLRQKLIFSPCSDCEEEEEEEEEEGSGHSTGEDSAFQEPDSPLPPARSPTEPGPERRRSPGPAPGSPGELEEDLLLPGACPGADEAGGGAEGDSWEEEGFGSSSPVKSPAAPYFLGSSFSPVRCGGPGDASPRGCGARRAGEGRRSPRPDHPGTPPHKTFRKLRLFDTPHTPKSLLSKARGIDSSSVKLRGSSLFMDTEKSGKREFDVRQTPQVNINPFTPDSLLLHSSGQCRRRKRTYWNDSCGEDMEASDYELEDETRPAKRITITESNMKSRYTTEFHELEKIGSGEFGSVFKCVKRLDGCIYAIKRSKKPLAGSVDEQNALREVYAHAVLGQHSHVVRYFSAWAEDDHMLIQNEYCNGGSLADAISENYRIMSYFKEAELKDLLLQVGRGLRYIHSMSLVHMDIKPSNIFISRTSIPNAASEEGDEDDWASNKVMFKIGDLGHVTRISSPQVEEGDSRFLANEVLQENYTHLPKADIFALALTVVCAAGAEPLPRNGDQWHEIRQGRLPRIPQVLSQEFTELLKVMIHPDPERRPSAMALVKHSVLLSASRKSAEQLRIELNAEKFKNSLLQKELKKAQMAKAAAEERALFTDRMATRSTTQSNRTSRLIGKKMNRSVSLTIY
Chain of Cytochrome P450 3A4 (P08684 whole entry): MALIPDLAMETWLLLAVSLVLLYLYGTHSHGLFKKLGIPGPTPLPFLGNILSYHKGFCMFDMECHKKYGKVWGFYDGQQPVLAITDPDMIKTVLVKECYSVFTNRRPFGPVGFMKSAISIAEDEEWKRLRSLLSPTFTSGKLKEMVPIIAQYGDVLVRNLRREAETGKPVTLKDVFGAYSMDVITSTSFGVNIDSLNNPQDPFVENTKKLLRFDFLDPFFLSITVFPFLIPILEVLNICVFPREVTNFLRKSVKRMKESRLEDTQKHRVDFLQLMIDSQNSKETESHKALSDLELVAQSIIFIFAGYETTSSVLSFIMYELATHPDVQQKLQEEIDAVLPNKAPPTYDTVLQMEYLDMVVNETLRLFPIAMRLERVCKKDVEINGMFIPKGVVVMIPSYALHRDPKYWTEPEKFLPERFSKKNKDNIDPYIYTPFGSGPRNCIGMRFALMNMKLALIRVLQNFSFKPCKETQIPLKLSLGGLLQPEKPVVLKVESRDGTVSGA
Chain of Cytochrome P450 2C9 (P11712 whole entry): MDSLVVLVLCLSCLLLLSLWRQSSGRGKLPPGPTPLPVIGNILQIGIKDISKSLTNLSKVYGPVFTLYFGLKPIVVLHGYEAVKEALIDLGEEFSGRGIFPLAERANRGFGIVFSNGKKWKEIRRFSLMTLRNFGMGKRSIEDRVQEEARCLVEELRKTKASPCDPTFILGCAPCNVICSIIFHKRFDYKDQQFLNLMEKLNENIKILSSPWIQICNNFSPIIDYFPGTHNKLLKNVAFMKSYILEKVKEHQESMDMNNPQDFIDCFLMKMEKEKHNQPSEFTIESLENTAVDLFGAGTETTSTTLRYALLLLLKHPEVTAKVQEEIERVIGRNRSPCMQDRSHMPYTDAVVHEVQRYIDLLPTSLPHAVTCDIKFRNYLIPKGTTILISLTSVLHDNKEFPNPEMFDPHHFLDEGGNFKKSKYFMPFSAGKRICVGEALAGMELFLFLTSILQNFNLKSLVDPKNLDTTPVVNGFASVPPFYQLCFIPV
Chain of Cytochrome P450 2D6 (P10635 whole entry): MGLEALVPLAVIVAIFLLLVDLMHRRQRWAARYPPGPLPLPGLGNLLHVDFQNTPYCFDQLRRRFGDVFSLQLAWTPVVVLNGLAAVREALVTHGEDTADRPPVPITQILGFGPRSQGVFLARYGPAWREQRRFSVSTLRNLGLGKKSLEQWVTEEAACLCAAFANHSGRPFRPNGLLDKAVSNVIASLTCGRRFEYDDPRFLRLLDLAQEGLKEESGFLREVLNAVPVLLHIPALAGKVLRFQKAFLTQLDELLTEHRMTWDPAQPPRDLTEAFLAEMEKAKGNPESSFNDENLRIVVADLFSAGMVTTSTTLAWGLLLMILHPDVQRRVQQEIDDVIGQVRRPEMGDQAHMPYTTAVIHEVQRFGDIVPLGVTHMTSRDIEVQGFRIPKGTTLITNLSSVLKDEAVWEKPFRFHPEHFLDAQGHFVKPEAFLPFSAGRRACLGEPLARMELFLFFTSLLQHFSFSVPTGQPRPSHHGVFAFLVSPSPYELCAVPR

Question: For `Cc1ccc2[nH]ncc2c1-n1c(N)c(C(N)=O)c2nc3ccccc3nc21`, which IC50 (Wee1-like protein kinase) is on record?
Answer: The IC50 was 3.2 µM.

Question: With `Cc1ccc(O)c(C)c1-n1c(N)c(C(N)=O)c2cc(C3CC3)cnc21` as the molecule, how does the F [1] read?
Answer: The F was 28%.

Question: What about the CL free [2] of the same molecule?
Answer: Its CL free is 170 mL/min/kg.

Question: And the PPB [3]?
Answer: Its PPB is 80.3%.

Question: Which IC50 [4] does the source give for `Cc1ccc(O)c(C)c1-n1c(N)c(C(N)=O)c2nc3cc(Br)ccc3nc21` here?
Answer: The IC50 was < 3 nM.

Question: What does the source list for `Cc1cnc2c(c1)c(C(N)=O)c(N)n2-c1c(C)ccc(O)c1C`?
Answer: F [1]: 62%; CL free [2]: 76 mL/min/kg; PPB [3]: 73.8%

Question: With `Cc1ccc(O)c(C)c1-n1c(N)c(C(N)=O)c2nc3cccc(-c4ccnn4C)c3nc21` as the molecule, how does the IC50 [4] read?
Answer: Its IC50 is < 3 nM.

Question: Which IC50 [4] does the source give for `Cc1ccc(O)c(C)c1-n1c(N)c(C(N)=O)c2nc3cccc(Br)c3nc21` here?
Answer: Its IC50 is < 3 nM.

Question: What does the source list for `Cc1ccc(O)c(C)c1-n1c(N)c(C(N)=O)c2nc(N3CCOCC3)cnc21`?
Answer: F [1]: 18%; IC50 (Cytochrome P450 2D6): > 30 µM; Papp [5]: 5.8 10^-6 cm/s; IC50 (Cytochrome P450 3A4): > 30 µM; CL free [2]: 151 mL/min/kg; PPB [3]: 62.8%; IC50 (Cytochrome P450 2C9): > 30 µM; CLH [6]: < 3 µL/min

Question: With `Cc1ccc(O)c(C)c1-n1c(N)c(C(N)=O)c2nccnc21` as the molecule, how does the F [1] read?
Answer: The F was 56%.

Question: And the IC50 (Cytochrome P450 2D6)?
Answer: Its IC50 is > 30 µM.

Question: What about the Papp [5] of the same molecule?
Answer: Its Papp is 19 10^-6 cm/s.

Question: What about the IC50 (Cytochrome P450 3A4) of the same molecule?
Answer: The IC50 was > 30 µM.

Question: And the CL free [2]?
Answer: Its CL free is 81 mL/min/kg.

Question: And the PPB [3]?
Answer: The PPB was 81%.

Question: And the IC50 (Cytochrome P450 2C9)?
Answer: The IC50 was > 30 µM.

Question: And the CLH [6]?
Answer: Its CLH is < 3 µL/min.

Question: Which IC50 (Ephrin type-B receptor 3) does the source give for `Cc1ccc(O)cc1-n1c(N)c(C(N)=O)c2cc3ccccc3nc21` here?
Answer: The IC50 was 7 nM.

Question: With `Cc1ccc(C(F)F)cc1-n1c(N)c(C(N)=O)c2nc3ccccc3nc21` as the molecule, how does the IC50 [4] read?
Answer: The IC50 was > 20000 nM.

Question: With `Cc1c(O)ccc(Cl)c1-n1c(N)c(C(N)=O)c2nc3ccccc3nc21` as the molecule, how does the IC50 (Wee1-like protein kinase) read?
Answer: The IC50 was 0.23 µM.

Question: For `Cc1ccc(O)cc1-n1c(N)c(C(N)=O)c2nc3ccccc3nc21`, which IC50 (Wee1-like protein kinase) is on record?
Answer: The IC50 was 3.7 µM.

Question: What about the IC50 (Ephrin type-B receptor 3) of the same molecule?
Answer: Its IC50 is 7 nM.

Question: With `NC(=O)c1c(N)n(-c2cccc(O)c2)c2nc3ccccc3nc12` as the molecule, how does the IC50 (Wee1-like protein kinase) read?
Answer: The IC50 was 19.6 µM.

Question: Which IC50 [4] does the source give for `NC(=O)c1c(N)n(-c2cccc3[nH]nnc23)c2nc3ccccc3nc12` here?
Answer: Its IC50 is > 20000 nM.
